Data from ChEMBL document CHEMBL1157674, “Nanomolar affinity, iminosugar-based chemical probes for specific labeling of lysosomal glucocerebrosidase” (Bioorg Med Chem, 2010).
pIC50, pKi: −log10 of the molar value. Calls of active or inactive are those of the source. No cut-off for these calls is given here.

How the values were obtained:
[1] = biological target: T1, Lysosomal acid glucosylceramidase (Homo sapiens) (UniProt P04062); assay: Displacement of deoxynojirimycin from human GBA at 5 uM by fluorescence assay
T1 sequence (whole entry): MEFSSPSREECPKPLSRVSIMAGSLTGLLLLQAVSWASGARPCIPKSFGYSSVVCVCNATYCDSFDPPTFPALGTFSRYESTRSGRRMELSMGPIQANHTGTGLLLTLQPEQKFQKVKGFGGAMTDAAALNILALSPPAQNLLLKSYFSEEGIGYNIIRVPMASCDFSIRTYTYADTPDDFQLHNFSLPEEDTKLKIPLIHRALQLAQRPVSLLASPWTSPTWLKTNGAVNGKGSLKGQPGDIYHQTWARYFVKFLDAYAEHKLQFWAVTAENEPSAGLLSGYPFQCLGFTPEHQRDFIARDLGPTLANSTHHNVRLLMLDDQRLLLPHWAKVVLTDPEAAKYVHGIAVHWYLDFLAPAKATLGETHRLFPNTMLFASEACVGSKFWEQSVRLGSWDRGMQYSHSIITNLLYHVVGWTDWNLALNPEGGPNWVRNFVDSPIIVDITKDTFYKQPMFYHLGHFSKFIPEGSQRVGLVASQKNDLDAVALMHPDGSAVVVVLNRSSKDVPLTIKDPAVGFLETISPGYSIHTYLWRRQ
Outline: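 Competition labeling: Ceredase with probe plus 0, 0.5, 5 or 25 µL of 1 mM deoxynojirimycin stock in 50 µL, 50 mM HEPES pH 6.1. UV irradiation at 366 nm for 30 min at 4 °C, then fluorescein-N3 click and SDS–PAGE fluorescence read-out.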

Prunus dulcis [2] = assay: Binding affinity to almond beta-glucosidase expressed in Escherichia coli BL21 (DE3) at 40 uM by fluorescence assay
Outline: (§1)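 E. coli BL21(DE3) lysate (1 mg/mL protein by BCA) spiked with varying amounts of almond β-glucosidase. Probe added as 4 or 10 µL of a 1 mM stock in 100 µL, in HEPES/NaCl pH 7.4. Photolabeling at 366 nm, 30 min, 4 °C, then fluorescein-N3 click. SDS–PAGE with fluorescence scan and silver stain.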

Prunus dulcis [3] = assay: Binding affinity to almond beta-glucosidase at 40 uM after 30 mins by fluorescence assay
Outline: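 Almond β-glucosidase from a 1 mg/mL stock, with probe added from a 1 mM stock in 5% DMSO/water, in 50 mM HEPES, 150 mM NaCl, pH 7.4. UV irradiation at 366 nm for 30 min at 4 °C; a non-irradiated control was kept dark. Then CuSO4/TCEP click with fluorescein-N3 for 1 h at rt. SDS–PAGE, fluorescence scan, then silver stain.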

[4] = biological target: T1, Lysosomal acid glucosylceramidase (Homo sapiens); assay: Binding affinity to human GBA at 0.1 uM by fluorescence assay
Outline: (§2)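 Ceredase (human placental GBA) photolabeled in 50 µL with probe at 10, 5, 3, 1, 0.5 or 0.1 µM in 50 mM HEPES pH 6.1. UV 366 nm, 30 min, 4 °C. Then CuSO4/TCEP click with fluorescein-N3 for 16 h at 4 °C, denaturation at 95 °C, SDS–PAGE and fluorescence scanning.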

Prunus dulcis [5] = assay: Binding affinity to almond beta-glucosidase expressed in Escherichia coli BL21 (DE3) at 100 uM by fluorescence assay; outline: as §1
[6] = Displacement of PNPG from almond beta-glucosidase by UV spectroscopy; parameters: species or system Prunus dulcis
Outline: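 Almond β-glucosidase with p-nitrophenyl β-D-glucopyranoside (0.2–5 mM) in 0.1 M acetate buffer pH 5.0, 150 µL wells. After 15 min at 37 °C, p-nitrophenol read at 405 nm. Ki derived by varying both inhibitor and substrate concentrations.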

[7] = biological target: T1, Lysosomal acid glucosylceramidase (Homo sapiens); assay: Binding affinity to human GBA at 10 uM by fluorescence assay; outline: as §2
[8] = Inhibition of Agrobacterium sp. beta-glucosidase
Beta-glucosidase = biological target: T2, Beta-glucosidase (Homo sapiens, UniProt Q9HCG7); assay: Displacement of 4-methylumbelliferyl from non-lysosomal GBA2 by fluorimetry
T2 sequence (Q9HCG7 whole entry): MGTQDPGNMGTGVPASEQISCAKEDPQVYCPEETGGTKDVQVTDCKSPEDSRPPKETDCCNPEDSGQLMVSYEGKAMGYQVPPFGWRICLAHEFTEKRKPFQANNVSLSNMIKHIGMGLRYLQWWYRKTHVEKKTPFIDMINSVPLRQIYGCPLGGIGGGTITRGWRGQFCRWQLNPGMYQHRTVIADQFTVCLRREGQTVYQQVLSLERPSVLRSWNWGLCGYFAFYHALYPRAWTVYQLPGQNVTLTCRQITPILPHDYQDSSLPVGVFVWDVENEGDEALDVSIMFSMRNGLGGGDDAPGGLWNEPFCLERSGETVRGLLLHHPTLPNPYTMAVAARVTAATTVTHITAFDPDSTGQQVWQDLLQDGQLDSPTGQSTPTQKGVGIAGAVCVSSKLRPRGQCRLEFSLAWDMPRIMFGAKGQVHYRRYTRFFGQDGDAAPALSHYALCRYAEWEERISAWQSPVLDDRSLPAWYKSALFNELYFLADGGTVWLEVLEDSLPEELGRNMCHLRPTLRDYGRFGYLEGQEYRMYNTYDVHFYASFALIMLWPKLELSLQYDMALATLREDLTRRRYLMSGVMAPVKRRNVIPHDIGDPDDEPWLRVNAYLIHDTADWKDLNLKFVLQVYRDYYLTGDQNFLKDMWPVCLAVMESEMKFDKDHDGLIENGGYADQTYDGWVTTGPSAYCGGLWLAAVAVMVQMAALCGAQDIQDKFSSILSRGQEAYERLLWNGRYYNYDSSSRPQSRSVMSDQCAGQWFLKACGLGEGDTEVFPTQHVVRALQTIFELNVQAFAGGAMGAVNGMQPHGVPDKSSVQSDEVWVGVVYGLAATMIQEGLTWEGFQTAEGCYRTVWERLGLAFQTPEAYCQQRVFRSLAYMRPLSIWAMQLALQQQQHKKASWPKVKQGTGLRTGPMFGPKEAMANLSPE

[9] = biological target: T1, Lysosomal acid glucosylceramidase (Homo sapiens); assay: Binding affinity to human GBA at 0.1 to 10 uM by fluorescence assay; outline: as §2
[10] = biological target: T3, Lysosomal acid glucosylceramidase (Homo sapiens, UniProt P04062); assay: Displacement of 4-methylumbelliferyl from human GBA by fluorimetry
T3 sequence (P04062 whole entry): T1 sequence (whole entry)

[11] = biological target: T1, Lysosomal acid glucosylceramidase (Homo sapiens); assay: Binding affinity to GBA in human HeLa cell extract at 3 uM by fluorescence assay; assay type: cell-free
Outline: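 300 ng Ceredase with increasing HeLa cell lysate (0.5 mg/mL stock; 0–40 µL) in 50 mM HEPES pH 6.1 with probe. UV 366 nm, 30 min, 4 °C. Then fluorescein-N3 click, SDS–PAGE, fluorescence scan and silver stain. Lysate prepared from 2.5×10^5 PBS-washed cells by detergent extraction; protein measured by BCA.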

Compound	Activity [1]	Activity [4]	Activity (Prunus dulcis [5])	pKi [6]	Activity [7]	pIC50 (Beta-glucosidase)	pIC50 [10]	other results
C#CCOc1ccc(C(=O)c2ccc(O[C@@H]3O[C@H](CO)[C@@H](O)[C@H](O)[C@H]3O)cc2)cc1	Active	inactive	Active	3.23	Active			Activity (Prunus dulcis [2]): Active; Activity (Prunus dulcis [3]): Active
OC[C@H]1NC[C@H](O)[C@@H](O)[C@@H]1O [DUVOGLUSTAT]				3.78				
C#CCOc1ccc(C(=O)c2ccc(O)cc2)cc1			Active					
CN(C)c1cccc2c(S(=O)(=O)NC[C@H]3N[C@H](CO)[C@@H](O)[C@@H]3O)cccc12								pKi [8]: 8.70
C#CCOc1ccc(C(=O)CCC(=O)NCCCN2C[C@H](O)[C@@H](O)[C@H](O)[C@H]2CO)cc1	Active			5.19		7.12	5.78	Activity [9]: inactive
C#CCOc1ccc(C(=O)c2ccc(C(=O)NCCCN3C[C@H](O)[C@@H](O)[C@H](O)[C@H]3CO)cc2)cc1	Active	inactive		5.89	Active	7.70	6.46	Activity [11]: Active
